Measured values from ChEMBL document CHEMBL4715906, “Antileishmanial macrolides from ant-associated Streptomyces sp. ISID311” (Bioorg Med Chem, 2021).
Activity calls are given as the source filed them. The calls are words filed in the database; no cut-off is given here.

How the values were obtained:
Escovopsis [1] = assay: Antifungal activity against Escovopsis ICBG711 at 100 ug measured after 21 days by ISP-2 agar based assay; type: functional; details: dose 100.0 µg, time 21.0 day
Summary of the method: (§1)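 Agar plug challenge on ISP-2: the producing bacterium was grown alone at plate centre for 7 days, then each fungal strain was point-inoculated 3 cm from centre. 100 µg of compound or miconazole was applied directly at plate centre. Plates were monitored for 21 days at 28 °C, with two replicates per sample–fungus pair.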

Escovopsis [2] = assay: Antifungal activity against Escovopsis ICBG740 at 100 ug measured after 21 days by ISP-2 agar based assay; type: functional; details: dose 100.0 µg, time 21.0 day; summary of the method: as §1
Escovopsis [3] = assay: Antifungal activity against Escovopsis ICBG741 at 100 ug measured after 21 days by ISP-2 agar based assay; type: functional; details: dose 100.0 µg, time 21.0 day; summary of the method: as §1
Escovopsis [4] = assay: Antifungal activity against Escovopsis ICBG1251 at 100 ug measured after 21 days by ISP-2 agar based assay; type: functional; details: dose 100.0 µg, time 21.0 day; summary of the method: as §1
Bacillus subtilis = assay: Antibacterial activity against Bacillus subtilis NRS 231 by agar-based assay; type: functional, organism-based
Escherichia coli = assay: Antibacterial activity against Escherichia coli ATCC 25922 by agar-based assay; type: functional, organism-based
Staphylococcus aureus = assay: Antibacterial activity against methicillin-sensitive Staphylococcus aureus Wichita by agar-based assay; type: functional, organism-based
Pseudomonas aeruginosa = assay: Antibacterial activity against Pseudomonas aeruginosa Boston 41501 by agar-based assay; type: functional, organism-based
Leishmania donovani [5] = assay: Antileishmanial activity against Leishmania donovani MHOM/ET/67/HU3 axenic promastigotes assessed as parasite growth inhibition after 72 hrs by resorufin dye based fluorometric analysis; type: functional, organism-based; details: MHOM/ET/67/HU3, 72 h
Summary of the method: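 Axenic promastigotes, 1×10^5 per well in log phase, in M199 pH 7.4 with 10% heat-inactivated FCS at 28 °C. Ten 2-fold dilutions from 0.125 to 64 µM (10 mM DMSO stocks) were incubated for 72 h; miltefosine was the reference. Alamar Blue was added for 3 h, read at ex 536/em 588 nm, normalized to untreated wells, and IC50 obtained by variable-slope fit.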

Leishmania donovani [6] = assay: Antileishmanial activity against Leishmania donovani MHOM/ET/67/HU3 amastigotes infected in human THP1 cells assessed as parasite growth inhibition after 120 hrs by giemsa staining based inverted microscopic analysis; type: functional, organism-based; details: MHOM/ET/67/HU3, THP-1, 120 h
Summary of the method: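 THP-1 cells (2×10^4/well, RPMI-1640) were differentiated with PMA 20 ng/mL for 72 h at 37 °C, 5% CO2. They were infected with late-stage promastigotes (2×10^5/well) for 24 h, washed, then exposed to serial dilutions for 120 h with a miltefosine control. Cells were methanol-fixed and Giemsa-stained, and amastigotes per macrophage counted microscopically relative to untreated wells. IC50 was from a variable-slope fit.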

[7] = Cytotoxicity against human THP1 cells assessed as growth inhibition after 120 hrs by Alamar blue dye based fluorometric analysis; type: cell-based; details: THP-1 cells
Summary of the method: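 PMA-differentiated THP-1 cells (2×10^4/well, PMA 20 ng/mL, 72 h, 37 °C, 5% CO2) were exposed to serial dilutions for 120 h with a doxorubicin control. Alamar Blue was added for 3 h, read at ex 536/em 588 nm, and inhibition taken relative to untreated wells. IC50 was from a variable-slope fit; mean ± SD of 3 biological replicates.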

[8] = Selectivity index, ratio of CC50 for human THP1 cells to IC50 for antileishmanial activity against Leishmania donovani MHOM/ET/67/HU3 amastigotes infected in human THP1 cells after 120 hrs; type: toxicity, cell-based; details: read-out: Ratio CC50/IC50
Summary of the method: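 Index computed as CC50 in PMA-differentiated THP-1 cells (120 h Alamar Blue read-out) divided by IC50 against intracellular amastigotes in THP-1 (120 h exposure, Giemsa count).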

Trichoderma = assay: Antifungal activity against Trichoderma ICBG1100 at 100 ug measured after 21 days by ISP-2 agar based assay; type: functional, organism-based; details: dose 100.0 µg, time 21.0 day; summary of the method: as §1
Cunninghamella = assay: Antifungal activity against Cunninghamella ICBG752 at 100 ug measured after 21 days by ISP-2 agar based assay; type: functional, organism-based; details: dose 100.0 µg, time 21.0 day; summary of the method: as §1

Row | Structure (SMILES) | Activity (Escovopsis [1]) | Activity (Escovopsis [2]) | Activity (Escovopsis [3]) | Activity (Escovopsis [4]) | Activity (Bacillus subtilis) | Activity (Escherichia coli) | Activity (Staphylococcus aureus) | Activity (Pseudomonas aeruginosa) | IC50 (Leishmania donovani [5]) [µM] | IC50 (Leishmania donovani [6]) [µM] | CC50 at 120 h [7] [µM] | selectivity ratio at 120 h [8] | Activity (Trichoderma) | Activity (Cunninghamella)
1 | CC[C@H](O[C@H]1C[C@@](C)(O)[C@H](O[C@H]2CC[C@H](OC(=O)[C@H](C)[C@H](O)c3ccc4c(c3)C(=O)C=C(C)C4=O)[C@@H](C)O2)[C@H](C)O1)[C@H](C)[C@H](O)[C@@H](C)[C@H](O)[C@H](C)[C@H]1OC(=O)/C=C/[C@H](C)[C@H](O)C[C@H](O)CCC[C@@H](O)CC[C@@H](C)[C@H](O)C(=O)[C@@]2(O)C[C@@H](O)C[C@@H](C[C@@H](O)C[C@H](O)C[C@H](O)CCC[C@H](O)[C@@H]3O[C@H]3[C@@H]1C)O2 | Active | Active | Active | Active | inactive | inactive | inactive | inactive | 0.034 | 0.091 | 6.4 | 70.3 | inactive | inactive
2 | CCCCCCCCCCCCCCCCOP(=O)([O-])OCC[N+](C)(C)C [MILTEFOSINE] |  |  |  |  |  |  |  |  | 4.98 | 5.33 | 60.7 | 11.4 |  | 
3 | CC[C@H](O[C@H]1C[C@@](C)(O)[C@H](O[C@H]2CC[C@H](OC(=O)[C@H](C)[C@H](O)c3ccc4c(c3)C(=O)C=C(C)C4=O)[C@@H](C)O2)[C@H](C)O1)[C@H](C)[C@H](O)[C@@H](C)[C@H](O)[C@H](C)[C@H]1OC(=O)/C=C/[C@H](C)[C@H](O)C[C@H](O)CCC[C@@H](O)CC[C@@H](C)[C@H](O)C(=O)[C@@]2(O)C[C@@H](O)C[C@@H](C[C@@H](O)C[C@H](O)C[C@H](O)CCC[C@H](O)/C=C/[C@@H]1C)O2 | Active | Active | Active | Active | inactive | inactive | inactive | inactive | 0.118 | 2.32 | 11.5 | 4.94 | inactive | inactive
4 | COc1cccc2c1C(=O)c1c(O)c3c(c(O)c1C2=O)C[C@@](O)(C(=O)CO)C[C@@H]3O[C@H]1C[C@H](N)[C@H](O)[C@H](C)O1 [DOXORUBICIN] |  |  |  |  |  |  |  |  |  |  | 0.58 |  |  | 
5 | CC[C@H](O[C@H]1C[C@@](C)(O)[C@H](O[C@H]2CC[C@H](OC(=O)[C@H](C)[C@H](O)c3ccc4c(c3)C(=O)C=C(C)C4=O)[C@@H](C)O2)[C@H](C)O1)[C@H](C)[C@H](O)[C@@H](C)[C@H](O)[C@H](C)[C@H]1OC(=O)/C=C/[C@H](C)[C@H](O)C[C@H](O)CCC[C@@H](O)CC[C@@H](C)[C@H](O)C(=O)[C@]2(O)O[C@H](C[C@@H](O)C[C@H](O)C[C@H](O)CCC[C@H](O)[C@@H]3O[C@H]3[C@@H]1C)C[C@H](O)[C@H]2O | Active | Active | Active | Active | inactive | inactive | inactive | inactive | 0.046 | 0.073 | 6.07 | 83.2 | inactive | inactive
